Results published in paper PMC6558985 (Nature chemical biology, 2019).

What was measured:
HeLa-WT cells [1] = assay: CellTiter-Glo cell viability assay; assay type: cell-based, human; conditions: 10 µM, 48 h
Xl-katanin = Xl-katanin (Xenopus laevis, UniProt Q9PUL2); assay: Steady-state ATPase activity, NADH-coupled assay, Xl-katanin; assay type: biochemical, X. laevis; conditions: 10 µM, 0.5 mM MgATP, n = 3
How it was run: (§1)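 Recombinant AAA protein constructs assayed by steady-state ATPase with NADH-coupled read-out at 0.5 mM MgATP, with test compound at 2 µM or 10 µM. Activity is reported as percent of steady-state ATPase activity, average ± s.d., n = 3.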

HeLa-WT cells [2] = assay: Microtubule organization; assay type: cell-based, human; conditions: 10 µM, 4 hours
Hs-spastin-N386C = assay: Steady-state ATPase activity, NADH-coupled assay, Hs-spastin N386C; assay type: biochemical, human; conditions: 1 mM MgATP
HeLa-WT cells [3] = assay: Intercellular bridge analysis; assay type: cell-based, human; conditions: 10 µM, 4.5 hours
How it was run: (§2)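 Fixed HeLa Flp-In T-Rex lines expressing GFP-tagged spastin M87e4, either wildtype or N386C. Cells were exposed to 0.1% DMSO or 10 µM test compound for 4.5 h, then stained for acetylated tubulin to mark intercellular bridges and imaged by immunofluorescence. Read-out is the percent of cells with a bridge: >2500 cells per condition, average ± s.d., n = 3.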

Mm-VCP = Mm-VCP (Mus musculus, UniProt Q01853, I206V); assay: Steady-state ATPase activity, NADH-coupled assay, Mm-VCP; assay type: biochemical; conditions: 10 µM, 0.5 mM MgATP, n = 3
How it was run: as §1

Hs-PCH2 = molecular target: T1, Hs-PCH2 (Homo sapiens, UniProt Q15645); assay: Steady-state ATPase activity, NADH-coupled assay, Hs-PCH2; assay type: biochemical; conditions: 10 µM, 0.5 mM MgATP, n = 3
T1 sequence (Q15645 1-432): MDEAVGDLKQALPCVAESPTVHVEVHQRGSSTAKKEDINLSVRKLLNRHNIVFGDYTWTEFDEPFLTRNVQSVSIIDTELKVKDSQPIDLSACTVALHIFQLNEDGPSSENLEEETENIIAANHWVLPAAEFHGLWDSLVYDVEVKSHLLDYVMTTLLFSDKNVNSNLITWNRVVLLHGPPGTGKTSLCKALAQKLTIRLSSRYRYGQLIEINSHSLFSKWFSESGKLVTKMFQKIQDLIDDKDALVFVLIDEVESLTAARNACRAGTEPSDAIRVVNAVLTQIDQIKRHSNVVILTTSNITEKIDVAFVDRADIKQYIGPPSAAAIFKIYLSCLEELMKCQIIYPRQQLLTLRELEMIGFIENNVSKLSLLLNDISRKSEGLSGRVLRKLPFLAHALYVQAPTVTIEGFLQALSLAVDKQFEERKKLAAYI
How it was run: as §1

HeLa-N386C cells [4] = assay: Intercellular bridge analysis; assay type: cell-based, human; conditions: 10 µM, 4.5 hours, average ± s.d., n = 3
How it was run: as §2

human VPS4B = molecular target: T2, human VPS4B (Homo sapiens, UniProt O75351); assay: Steady-state ATPase activity, NADH-coupled assay, VPS4B; assay type: biochemical; conditions: 1 mM MgATP, n = 3
T2 sequence (O75351 1-444): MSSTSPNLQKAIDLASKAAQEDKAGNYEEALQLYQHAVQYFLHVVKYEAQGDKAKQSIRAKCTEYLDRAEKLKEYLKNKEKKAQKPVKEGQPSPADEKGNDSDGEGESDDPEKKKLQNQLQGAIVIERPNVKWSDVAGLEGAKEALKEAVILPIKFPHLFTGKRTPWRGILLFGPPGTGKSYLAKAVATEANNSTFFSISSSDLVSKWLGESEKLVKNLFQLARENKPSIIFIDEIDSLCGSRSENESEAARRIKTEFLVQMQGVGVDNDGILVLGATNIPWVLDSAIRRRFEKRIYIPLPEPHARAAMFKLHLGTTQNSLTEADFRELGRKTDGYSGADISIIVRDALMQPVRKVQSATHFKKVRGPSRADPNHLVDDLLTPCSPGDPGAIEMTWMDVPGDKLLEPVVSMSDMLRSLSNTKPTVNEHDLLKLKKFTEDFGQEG

Hs-FIGL1 = molecular target: T3, Hs-FIGL1 (Homo sapiens, UniProt Q6PIW4); assay: Steady-state ATPase activity, NADH-coupled assay, Hs-FIGL1; assay type: biochemical; conditions: 10 µM, 0.5 mM MgATP, n = 3
T3 sequence (Q6PIW4 288-674): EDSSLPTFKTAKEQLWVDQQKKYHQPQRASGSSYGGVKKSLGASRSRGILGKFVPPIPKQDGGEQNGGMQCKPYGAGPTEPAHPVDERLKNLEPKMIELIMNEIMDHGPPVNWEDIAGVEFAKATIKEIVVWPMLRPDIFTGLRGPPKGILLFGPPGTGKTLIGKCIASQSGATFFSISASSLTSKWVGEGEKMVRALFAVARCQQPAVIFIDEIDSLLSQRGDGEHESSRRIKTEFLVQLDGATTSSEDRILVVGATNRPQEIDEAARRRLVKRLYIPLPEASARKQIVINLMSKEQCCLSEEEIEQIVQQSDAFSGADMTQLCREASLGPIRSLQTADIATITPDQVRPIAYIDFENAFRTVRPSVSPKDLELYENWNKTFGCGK
How it was run: as §1

HeLa-N386C cells [5] = assay: Live-cell imaging of GFP-spastin puncta in anaphase, HeLa-N386C; assay type: cell-based, human; conditions: 10 µM for 1 hour, 20 min after cleavage furrow ingression

Xl-katanin, sequence (Q9PUL2 whole entry): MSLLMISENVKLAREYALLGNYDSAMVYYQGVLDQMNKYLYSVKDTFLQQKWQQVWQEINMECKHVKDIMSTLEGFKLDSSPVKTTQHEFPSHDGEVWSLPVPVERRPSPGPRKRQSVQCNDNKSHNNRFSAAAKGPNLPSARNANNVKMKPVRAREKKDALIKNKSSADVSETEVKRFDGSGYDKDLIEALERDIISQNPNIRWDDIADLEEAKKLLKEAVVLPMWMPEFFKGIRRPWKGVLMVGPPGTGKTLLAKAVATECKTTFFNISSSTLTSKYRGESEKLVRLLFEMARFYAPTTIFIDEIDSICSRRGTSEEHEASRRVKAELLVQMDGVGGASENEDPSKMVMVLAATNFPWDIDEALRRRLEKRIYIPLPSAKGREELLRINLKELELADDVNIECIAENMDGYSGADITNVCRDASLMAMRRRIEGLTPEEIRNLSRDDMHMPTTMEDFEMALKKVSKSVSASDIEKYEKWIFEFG
Mm-VCP, sequence (Q01853 whole entry I206V): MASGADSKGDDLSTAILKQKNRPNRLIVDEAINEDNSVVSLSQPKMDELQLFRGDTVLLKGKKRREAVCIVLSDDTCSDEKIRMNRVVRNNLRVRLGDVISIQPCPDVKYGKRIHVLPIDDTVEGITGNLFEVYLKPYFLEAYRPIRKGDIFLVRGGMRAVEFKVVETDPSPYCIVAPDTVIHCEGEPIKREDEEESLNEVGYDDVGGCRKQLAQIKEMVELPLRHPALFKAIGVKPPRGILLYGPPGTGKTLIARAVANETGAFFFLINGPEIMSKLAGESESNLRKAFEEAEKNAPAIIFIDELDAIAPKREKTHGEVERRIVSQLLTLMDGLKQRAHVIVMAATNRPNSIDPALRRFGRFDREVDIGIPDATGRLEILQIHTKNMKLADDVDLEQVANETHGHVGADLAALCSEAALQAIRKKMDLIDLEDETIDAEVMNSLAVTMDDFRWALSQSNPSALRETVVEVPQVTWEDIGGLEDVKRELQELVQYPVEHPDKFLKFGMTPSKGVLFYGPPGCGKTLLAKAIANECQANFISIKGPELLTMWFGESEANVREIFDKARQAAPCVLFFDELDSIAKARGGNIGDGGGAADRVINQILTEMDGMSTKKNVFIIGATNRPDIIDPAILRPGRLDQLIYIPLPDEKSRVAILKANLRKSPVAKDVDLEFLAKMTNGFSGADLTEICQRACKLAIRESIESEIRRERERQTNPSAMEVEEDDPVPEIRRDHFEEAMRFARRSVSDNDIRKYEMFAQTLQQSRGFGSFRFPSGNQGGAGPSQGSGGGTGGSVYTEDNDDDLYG

inhibition of Xl-katanin ATPase activity (Xl-katanin): did not appreciably inhibit
potency on Hs-spastin-N386C relative to wildtype (less potent) (Hs-spastin-N386C): > 100 fold
inhibition of Mm-VCP ATPase activity (Mm-VCP): did not appreciably inhibit
inhibition of Hs-PCH2 ATPase activity (Hs-PCH2): did not appreciably inhibit
inhibition of ATPase activity of recombinant human VPS4 (human VPS4B): did not inhibit ATPase activity
inhibition of Hs-FIGL1 ATPase activity (Hs-FIGL1): did not appreciably inhibit
Structure (SMILES): CC(C)[C@@H]1CN(c2nc(Nc3cc(C(C)(C)C)[nH]n3)c3cc[nH]c3n2)CCN1 [spastazoline, (R)-N-(5-(tert-butyl)-1H-pyrazol-3-yl)-2-(3-isopropylpiperazin-1-yl)-7H-pyrrolo[2,3-d]pyrimidin-4-amine]
viability of HeLa cells (HeLa-WT cells [1]): did not impact the viability
organization of microtubules (HeLa-WT cells [2]): did not result in overt changes in the organization of microtubules
increase in number of cells with intercellular bridges compared to DMSO control, HeLa-WT (HeLa-WT cells [3]): ~ 2 fold
percent of cells with an intercellular bridge, HeLa-WT (HeLa-WT cells [3]; average ± s.d., n = 3): 25.2 ± 1.4%
percent of cells with an intercellular bridge, HeLa-N386C (HeLa-N386C cells [4]): 13.6 ± 1.4%
increase in GFP-spastin dots in HeLa-N386C with respect to wildtype (HeLa-N386C cells [5]): 1.6 fold
number of GFP-spastin dots, HeLa-N386C (HeLa-N386C cells [5]; average ± s.e.m.): 8 ± 3
